Laboratory results taken from publication PMC5689172 (Biochemistry and Biophysics Reports, 2016).
In brackets after ≈: the same amount, converted by molar mass. Read-outs that look alike come from different tables or passages of the source.

Columns and labels:
Cytotoxicity, MTT assay = format: cell-based; details: human, MRC-5 cells (normal embryonic lung cell line)
S. aureus ATCC 25923 = assay: Antimicrobial activity, agar dilution method; format: cell-based; details: Staphylococcus aureus, ATCC25923
Method in brief: (§1)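 Test compound in DMSO, mixed with Mueller–Hinton broth, two-fold serially diluted, and incorporated into MH agar at final 0.25–256 μg/mL. Agar with 0.5% DMSO served as reagent control. Organisms were grown overnight in MH broth at 37 °C, diluted in normal saline to 0.5 McFarland (1.5×10⁸ CFU/mL), and inoculated onto plates. Plates were incubated at 37 °C for 24–48 h, then MIC was recorded.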

S. aureus ATCC 29213 = assay: Antimicrobial activity, agar dilution method; format: cell-based; details: Staphylococcus aureus, ATCC29213
Method in brief: as §1

[1] = test system: S. epidermidis ATCC 12228; assay: Antimicrobial activity, agar dilution method; format: cell-based; details: Staphylococcus epidermidis, ATCC12228
Method in brief: as §1

M. luteus ATCC 10240 = assay: Antimicrobial activity, agar dilution method; format: cell-based; details: Micrococcus luteus, ATCC10240
Method in brief: as §1

E. faecalis ATCC 29212 = assay: Antimicrobial activity, agar dilution method; format: cell-based; details: Enterococcus faecalis, ATCC29212
Method in brief: as §1

E. faecalis ATCC 33186 = assay: Antimicrobial activity, agar dilution method; format: cell-based; details: Enterococcus faecalis, ATCC33186
Method in brief: as §1

[2] = test system: C. diphtheriae NCTC 10356; assay: Antimicrobial activity, agar dilution method; format: cell-based; details: Corynebacterium diphtheriae, NCTC10356
Method in brief: as §1

B. subtilis ATCC 6633 = assay: Antimicrobial activity, agar dilution method; format: cell-based; details: Bacillus subtilis, ATCC6633
Method in brief: as §1

B. cereus = assay: Antimicrobial activity, agar dilution method; format: cell-based; details: Bacillus cereus
Method in brief: as §1

L. monocytogenes = assay: Antimicrobial activity, agar dilution method; format: cell-based; details: Listeria monocytogenes
Method in brief: as §1

E. coli ATCC 25922 = assay: Antimicrobial activity, agar dilution method; format: cell-based; details: Escherichia coli, ATCC25922
Method in brief: as §1

[3] = test system: K. pneumoniae ATCC 700603; assay: Antimicrobial activity, agar dilution method; format: cell-based; details: Klebsiella pneumoniae, ATCC700603
Method in brief: as §1

S. marcescens ATCC 8100 = assay: Antimicrobial activity, agar dilution method; format: cell-based; details: Serratia marcescens, ATCC8100
Method in brief: as §1

[4] = test system: S. Typhimurium ATCC 13311; assay: Antimicrobial activity, agar dilution method; format: cell-based; details: Salmonella enterica, ATCC13311|TYPHIMURIUM
Method in brief: as §1

[5] = test system: S. Choleraesuis ATCC 10708; assay: Antimicrobial activity, agar dilution method; format: cell-based; details: Salmonella enterica, ATCC10708|CHOLERAESUIS
Method in brief: as §1

S. Enteritidis = assay: Antimicrobial activity, agar dilution method; format: cell-based; details: Salmonella enterica
Method in brief: as §1

S. dysenteriae = assay: Antimicrobial activity, agar dilution method; format: cell-based; details: Shigella dysenteriae
Method in brief: as §1

M. morganii = assay: Antimicrobial activity, agar dilution method; format: cell-based; details: Morganella morganii
Method in brief: as §1

C. freundii = assay: Antimicrobial activity, agar dilution method; format: cell-based; details: Citrobacter freundii
Method in brief: as §1

P. shigelloides = assay: Antimicrobial activity, agar dilution method; format: cell-based; details: Plesiomonas shigelloides, P. shigelloides; agar dilution
A. hydrophila = assay: Antimicrobial activity, agar dilution method; format: cell-based; details: Aeromonas hydrophila
Method in brief: as §1

P. aeruginosa ATCC 27853 = assay: Antimicrobial activity, agar dilution method; format: cell-based, Pseudomonas aeruginosa; details: Pseudomonas aeruginosa, ATCC27853
Method in brief: as §1

P. stutzeri ATCC 17587 = assay: Antimicrobial activity, agar dilution method; format: cell-based, Pseudomonas stutzeri; details: Stutzerimonas stutzeri, ATCC17587
Method in brief: as §1

[6] = test system: S. putrefaciens ATCC 8071; assay: Antimicrobial activity, agar dilution method; format: cell-based; details: Shewanella putrefaciens, ATCC8071
Method in brief: as §1

[7] = test system: A. xylosoxidans ATCC 27061; assay: Antimicrobial activity, agar dilution method; format: cell-based; details: Achromobacter xylosoxidans, ATCC27061
Method in brief: as §1

C. albicans ATCC 90028 = assay: Antimicrobial activity, agar dilution method; format: cell-based; details: Candida albicans, ATCC90028
Method in brief: as §1

S. cerevisiae ATCC 2601 = assay: Antimicrobial activity, agar dilution method; format: cell-based; details: Saccharomyces cerevisiae, ATCC2601
Method in brief: as §1

Gram-negative bacteria = assay: Antimicrobial activity, agar dilution method, summarised over the group; format: cell-based
Method in brief: as §1

diploid fungi and yeast = assay: as above; format: cell-based, Candida albicans; details: Saccharomyces cerevisiae, ATCC2601|ATCC90028
Method in brief: as §1

[8] = test system: twenty-seven strains of microorganisms; format: cell-based
Method in brief: as §1

MRC-5 cell line = assay: Cytotoxicity, MTT assay; format: cell-based; details: MRC-5 normal cells, MTT
[9] = Antioxidant activity, DPPH radical scavenging assay; format: biochemical
Method in brief: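 Sample solution (test compound, 1 mg/mL in DMSO) was mixed with 0.1 mM DPPH in methanol and kept 30 min in the dark. Absorbance was read at 517 nm. Radical scavenging activity (%) = [1 − Abs(sample)/Abs(control)] × 100. α-Tocopherol was the positive control.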

P. aeruginosa = details: anti-biofilm agent; cited from earlier work
E. coli = details: cited from earlier work

SMILES | IC50 at 48 h (Cytotoxicity, MTT assay) [µM] | MIC (S. aureus ATCC 25923) [µM] | MIC (S. aureus ATCC 29213) [µM] | MIC [1] [µM] | MIC (M. luteus ATCC 10240) [µM] | MIC (E. faecalis ATCC 29212) [µM] | MIC (E. faecalis ATCC 33186) [µM] | MIC [2] [µM] | MIC (B. subtilis ATCC 6633) [µM] | MIC (B. cereus) [µM] | MIC (L. monocytogenes) [µM] | MIC (E. coli ATCC 25922) [µM] | MIC [3] [µM] | MIC (S. marcescens ATCC 8100) [µM] | MIC [4] [µM] | MIC [5] [µM] | MIC (S. Enteritidis) [µM] | MIC (S. dysenteriae) [µM] | MIC (M. morganii) [µM] | MIC (C. freundii) [µM] | further results
COc1cccc2c1C(=O)c1c(O)c3c(c(O)c1C2=O)C[C@@](O)(C(=O)CO)C[C@@H]3O[C@H]1C[C@H](N)[C@H](O)[C@H](C)O1 [Doxorubicin] | 0.62 ± 0.03 | – | – | – | – | – | – | – | – | – | – | – | – | – | – | – | – | – | – | – | –
Oc1c(I)cc(I)c2cccnc12 [Iodoquinol (7), iodoquinol] | – | 645 (≈ 256 µg/mL) | 645 (≈ 256 µg/mL) | 645 (≈ 256 µg/mL) | 322 (≈ 128 µg/mL) | > 645 | > 645 | > 645 | 80.6 (≈ 32 µg/mL) | 645 (≈ 256 µg/mL) | 645 (≈ 256 µg/mL) | > 645 | > 645 | > 645 | > 645 | > 645 | > 645 | 645 (≈ 256 µg/mL) | > 645 | > 645 | MIC (P. shigelloides): 645 µM (≈ 256 µg/mL); MIC (A. hydrophila): 645 µM (≈ 256 µg/mL); MIC (P. aeruginosa ATCC 27853): > 645 µM; MIC (P. stutzeri ATCC 17587): > 645 µM; MIC [6]: 645 µM (≈ 256 µg/mL); MIC [7]: > 645 µM; MIC (C. albicans ATCC 90028): 645 µM (≈ 256 µg/mL); MIC (S. cerevisiae ATCC 2601): > 645 µM; MIC (Gram-negative bacteria): ≥ 645 µM; MIC (diploid fungi and yeast): ≥ 645 µM; MIC ([8]; most of the bacterial strains / most of the tested microorganisms): ≥ 645 µM; cytotoxicity in words (MRC-5 cell line): non-cytotoxic
O=[N+]([O-])c1ccc(O)c2ncccc12 [NQ (2), Nitroxoline] | 88.1 ± 2.11 | 42.1 (≈ 8 µg/mL) | 42.1 (≈ 8 µg/mL) | 42.1 (≈ 8 µg/mL) | 10.5 (≈ 2 µg/mL) | 42.1 (≈ 8 µg/mL) | 42.1 (≈ 8 µg/mL) | 42.1 (≈ 8 µg/mL) | 42.1 (≈ 8 µg/mL) | 21 (≈ 4 µg/mL) | 42.1 (≈ 8 µg/mL) | 21 (≈ 4 µg/mL) | 84.1 (≈ 16 µg/mL) | 21 (≈ 4 µg/mL) | 21 (≈ 4 µg/mL) | 84.1 (≈ 16 µg/mL) | 21 (≈ 4 µg/mL) | 21 (≈ 4 µg/mL) | 42.1 (≈ 8 µg/mL) | 21 (≈ 4 µg/mL) | MIC (P. shigelloides): 42.1 µM (≈ 8 µg/mL); MIC (A. hydrophila): 5.26 µM (≈ 1 µg/mL); MIC (P. aeruginosa ATCC 27853): 84.1 µM (≈ 16 µg/mL); MIC (P. stutzeri ATCC 17587): 10.5 µM (≈ 2 µg/mL); MIC [6]: 10.5 µM (≈ 2 µg/mL); MIC [7]: 21 µM (≈ 4 µg/mL); MIC (C. albicans ATCC 90028): 42.1 µM (≈ 8 µg/mL); MIC (S. cerevisiae ATCC 2601): 42.1 µM (≈ 8 µg/mL); MIC (Gram-negative bacteria): 5.26 to 84.1 µM (≈ 1 to 16 µg/mL); MIC ([8]; both the Gram-positive and Gram-negative bacteria): 5.26 to 84.1 µM (≈ 1 to 16 µg/mL); antioxidant activity in words [9]: inactive antioxidants; MIC (P. aeruginosa): 84.14 to 168.28 µM; MIC (E. coli): 42.07 µM (≈ 8 µg/mL)
Cc1c(C)c2c(c(C)c1O)CC[C@@](C)(CCC[C@H](C)CCC[C@H](C)CCCC(C)C)O2 [α-tocopherol, α-Tocopherol] | – | – | – | – | – | – | – | – | – | – | – | – | – | – | – | – | – | – | – | – | IC50 ([9]; read-out: RSA IC50, 30 min, 517 nm): 13.5 µM
